Assay [1] addresses T1, Somatostatin receptor type 1 (Homo sapiens, UniProt P30872). In words: Inhibition of somatostatin binding to sst1 receptor at 1 uM in radioligand binding assay ([125I]Tyr11-SRIF) in membranes from CHO-K1 cells. The class given is cell membranes. The method in brief: (§1)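 Competitive binding against [125I]-Tyr11-SRIF on membranes from CHO-K1 cells expressing human sst1–sst5, with each test compound at a single concentration. Nonspecific binding was defined with unlabelled SRIF. Incubations were stopped by rapid filtration through 0.5% PEI-soaked glass-fibre filters, then three washes in 50 mM Tris-HCl pH 7.4 with 5 mg/mL BSA. Filter radioactivity was gamma counted.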

For assay [2], the target named is T2, Somatostatin receptor type 5 (Homo sapiens, UniProt P35346). In words: Inhibition of somatostatin binding to sst5 receptor at 1 uM in radioligand binding assay ([125I]Tyr11-SRIF) in membranes from CHO-K1 cells. The class given is cell membranes. The method in brief:
as §1

In assay [3] the target is T3, Somatostatin receptor type 3 (Homo sapiens, UniProt P32745). The assay can be described thus: Inhibition of somatostatin binding to sst3 receptor at 1 uM in radioligand binding assay ([125I]Tyr11-SRIF) in membranes from CHO-K1 cells. In kind it is cell membranes. In short, it runs like this:
as §1

The target in assay [4] is T4, Somatostatin receptor type 4 (Homo sapiens, UniProt P31391). The assay can be described thus: Inhibition of somatostatin binding to sst4 receptor at 1 uM in radioligand binding assay ([125I]Tyr11-SRIF) in membranes from CHO-K1 cells. The class given is cell membranes. The method in brief:
as §1

Assay [5] concerns the target T5, Somatostatin receptor type 2 (Homo sapiens, UniProt P30874). The assay can be described thus: Inhibition of somatostatin binding to sst2 receptor at 1 uM in radioligand binding assay ([125I]Tyr11-SRIF) in membranes from CHO-K1 cells. In kind it is cell membranes. The method in brief:
as §1

Assay [6] addresses T2, Somatostatin receptor type 5. The assay can be described thus: Inhibitory concentration required for somatostatin 5 receptor in radioligand binding assay ([125I]-Tyr11-SRIF). In short, it runs like this: (§2)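 IC50 values were determined by displacement of [125I]-Tyr11-SRIF on membranes from CHO-K1 cells expressing the relevant human sst subtype. Unlabelled SRIF defined nonspecific binding. Bound ligand was separated by rapid filtration on glass-fibre filters pre-soaked in 0.5% PEI. Filters were washed three times with 50 mM Tris-HCl pH 7.4 containing 5 mg/mL BSA and gamma counted.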

The target in assay [7] is T3, Somatostatin receptor type 3. In words: Inhibitory concentration required for somatostatin 3 receptor in radioligand binding assay ([125I]Tyr11-SRIF). The method in brief:
as §2

Assay [8] has as its target T1, Somatostatin receptor type 1. In words: Inhibitory concentration required for somatostatin 1 receptor in radioligand binding assay ([125I]Tyr11-SRIF). The method in brief: as §2
Assay [9] concerns the target T4, Somatostatin receptor type 4. In words: Inhibitory concentration required for somatostatin 4 receptor in radioligand binding assay ([125I]Tyr11-SRIF). The method in brief: as §2
Assay [10] deals with T5, Somatostatin receptor type 2. The assay can be described thus: Inhibitory concentration required for somatostatin 2 receptor in radioligand binding assay ([125I]Tyr11-SRIF). In short, it runs like this:
as §2

T3 sequence (P32745 whole entry): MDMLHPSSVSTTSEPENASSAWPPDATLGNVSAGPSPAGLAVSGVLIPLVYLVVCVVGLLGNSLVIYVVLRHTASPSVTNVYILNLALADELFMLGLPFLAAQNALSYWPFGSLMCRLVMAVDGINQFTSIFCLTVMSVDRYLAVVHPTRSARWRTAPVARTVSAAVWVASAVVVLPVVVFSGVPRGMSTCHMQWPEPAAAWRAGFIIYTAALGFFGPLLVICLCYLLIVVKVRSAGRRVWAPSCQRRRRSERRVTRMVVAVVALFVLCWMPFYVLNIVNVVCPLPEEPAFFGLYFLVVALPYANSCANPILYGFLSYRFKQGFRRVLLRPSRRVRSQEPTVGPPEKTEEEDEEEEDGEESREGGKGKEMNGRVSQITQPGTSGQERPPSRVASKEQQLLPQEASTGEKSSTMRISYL
T1 sequence (P30872 whole entry): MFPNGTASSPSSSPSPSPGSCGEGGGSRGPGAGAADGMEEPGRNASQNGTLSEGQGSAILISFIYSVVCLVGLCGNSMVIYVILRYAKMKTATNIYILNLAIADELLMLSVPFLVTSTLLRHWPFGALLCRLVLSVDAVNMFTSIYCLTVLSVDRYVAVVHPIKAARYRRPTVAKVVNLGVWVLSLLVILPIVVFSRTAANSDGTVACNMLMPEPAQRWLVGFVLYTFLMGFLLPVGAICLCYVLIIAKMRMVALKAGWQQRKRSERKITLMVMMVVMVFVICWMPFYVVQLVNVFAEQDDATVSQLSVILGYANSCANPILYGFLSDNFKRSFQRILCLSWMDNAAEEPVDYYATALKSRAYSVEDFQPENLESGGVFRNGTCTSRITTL
T2 sequence (P35346 whole entry): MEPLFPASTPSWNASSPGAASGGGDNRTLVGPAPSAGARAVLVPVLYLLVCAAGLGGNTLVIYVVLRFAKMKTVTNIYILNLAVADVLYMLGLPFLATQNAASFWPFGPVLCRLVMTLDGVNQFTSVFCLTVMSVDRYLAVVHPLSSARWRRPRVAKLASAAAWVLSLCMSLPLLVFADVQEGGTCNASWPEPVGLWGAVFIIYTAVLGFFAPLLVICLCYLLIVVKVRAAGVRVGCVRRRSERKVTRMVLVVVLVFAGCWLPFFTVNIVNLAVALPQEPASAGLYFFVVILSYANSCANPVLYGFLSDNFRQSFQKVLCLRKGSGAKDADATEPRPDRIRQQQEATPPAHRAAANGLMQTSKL
T5 sequence (P30874 whole entry): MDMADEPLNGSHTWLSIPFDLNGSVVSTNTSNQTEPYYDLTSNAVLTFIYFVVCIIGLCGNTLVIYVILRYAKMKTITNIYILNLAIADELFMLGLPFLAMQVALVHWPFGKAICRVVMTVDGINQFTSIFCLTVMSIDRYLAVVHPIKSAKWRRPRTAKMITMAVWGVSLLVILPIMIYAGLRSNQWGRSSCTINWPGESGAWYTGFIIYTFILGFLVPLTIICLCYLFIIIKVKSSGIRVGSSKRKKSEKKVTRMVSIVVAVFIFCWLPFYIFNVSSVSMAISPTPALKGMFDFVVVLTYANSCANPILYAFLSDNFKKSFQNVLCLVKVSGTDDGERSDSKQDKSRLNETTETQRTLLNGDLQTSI
T4 sequence (P31391 whole entry): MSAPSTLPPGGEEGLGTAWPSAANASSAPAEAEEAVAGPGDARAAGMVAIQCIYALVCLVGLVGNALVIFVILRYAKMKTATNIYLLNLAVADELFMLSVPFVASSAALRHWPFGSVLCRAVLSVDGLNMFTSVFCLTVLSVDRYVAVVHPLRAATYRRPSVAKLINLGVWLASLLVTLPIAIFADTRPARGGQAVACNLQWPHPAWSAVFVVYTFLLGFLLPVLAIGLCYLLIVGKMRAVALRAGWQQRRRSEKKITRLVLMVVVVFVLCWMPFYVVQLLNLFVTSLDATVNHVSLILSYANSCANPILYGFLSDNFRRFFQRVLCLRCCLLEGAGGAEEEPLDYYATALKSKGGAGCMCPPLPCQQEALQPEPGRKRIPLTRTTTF

Usually inhibition stands for the drop in the measured response relative to a control, in per cent. Turning to `NCC[C@@H]1C[C@@H]2C(=O)N(Cc3cccc4ccccc34)CCS[C@H](Cc3c[nH]c4ccccc34)C(=O)N2C1`, the inhibition in assay [1] was found to be 13%; in assay [2], 56%; in assay [3] it was 19%; in assay [4], 12%; in assay [5] it was 7%.

What is called IC50 is the point on the concentration scale where inhibition reaches its midpoint. `NCCCC[C@H]1NC(=O)[C@@H](Cc2c[nH]c3ccccc23)SCCN(Cc2cccc3ccccc23)C1=O`: the inhibition in [1] is 64%; in assay [2], 99%; in assay [3], 42%; in assay [4], 43%; in [5] it was 33%. The concentration for half-maximal inhibition (IC50) in [6] stood at 87 nM; in assay [7], 3090 nM; in [8], 501 nM; in [9], 1050 nM; in assay [10], 1590 nM.

`NCC[C@H]1C[C@@H]2C(=O)N(Cc3cccc4ccccc34)CCS[C@H](Cc3c[nH]c4ccccc34)C(=O)N2C1`: the inhibition in assay [1] worked out at 28%; in assay [2] it was 50%; in assay [3], 16%; in [4] it was 17%; in assay [5] it was 20%.

With `NCCCC[C@H]1NC(=O)[C@@H](Cc2c[nH]c3ccccc23)Sc2ccccc2CN(Cc2cccc3ccccc23)C1=O`, the inhibition in [1] is 36%; in [2], 64%; in [3] it was 13%; in [4] it was 41%; in assay [5] it was 7%.

For `NCCCC1CCCN2C(=O)[C@@H](Cc3c[nH]c4ccccc34)SCCN(Cc3cccc4ccccc34)C(=O)C12` (stereo not given in full), the inhibition is 64% in assay [1]; 89% in assay [2]; 44% in assay [3]; 99% in assay [4]; 74% in [5]. In addition, the 50% inhibitory concentration (IC50) in [6] is 41 nM; in [7], 1260 nM; in [8] it was 407 nM; in assay [9], 41 nM; in assay [10], 275 nM.

For the origin of these results see ChEMBL document CHEMBL1132841, “Optimization of a somatostatin mimetic via constrained amino acid and backbone incorporation” (Bioorg Med Chem Lett, 2000).
